# T cell HTS: T cell immune modulators affecting CD8 T cell-vesicle binding | 2C CD8+ T cell-vesicle binding, flow cytometry; active compounds read low | response (vesicle binding), % at 7 µM | hit rate 0.068% among 330,000;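 active means response, share of CD8 T cells binding vesicles, and their 90th percentile fluorescence all below set limits, cut at about 80% in these data, passing the limit was not always enough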;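 further: values below 100% mean blocked vesicle binding to the CD8+ T cells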
#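 Assay system: 2C TCR transgenic mouse naive CD8+ T cells, MACS-purified | Read-out: CD8+ gate FL2 mean fluorescence as % of same-row positive control | Signal: High-throughput flow cytometry with anti-B7-1 and anti-CD8 staining | Timing: Binding step 1.5 h, 37 °C, antibody labelling 20 min, ice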
# V-ATPase pH: yeast V-ATPase proton transport regulation by pHLuorin; hit rate 0.37% among 350,000; AID 504577; response, % at 10 µM; S. cerevisiae, pHLuorin cytosolic pH fluorescence; in the data active means response mostly above about 7.3%, no sharp cut-off; inactive means mostly below about 5.4%; further: actives read high
# rCAG binder: molecules binding r(CAG) RNA repeats; inhibition, % at 3 µM; r(CAG) RNA repeat, TO-PRO-1 dye displacement fluorescence; hit rate 1.3% among 370,000;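 active means inhibition above the plate cutoff, the mean of all test compounds on that plate plus 3 SD, cut at about 35% in these data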;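 further: 0% = DMSO alone and 100% = 100 µM mitoxantrone as full dye displacement; higher means more dye released from RNA so lower well fluorescence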
# MPTP inh: permeability transition pore inhibition. isolated mouse mitochondria, Ca2+ swelling absorbance, 30 min. inhibition, % at 10 µM. hit rate 1.4% among 360,000. AID 602449;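 active means inhibition of 50% or more, scaled per plate between neutral and stimulator controls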;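 further: 0% = DMSO wells given calcium and 100% = 1 mM EGTA wells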
# B2AR ag: activates human beta-2 adrenergic receptor causing internalization. P07550. Am2.2-beta2AR cells, FAP receptor internalization, flow cytometry. response, % (test concentration not listed). hit rate 0.43% among 340,000. AID 504454;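 active means response above a set limit, near 3 SD of response in nonfluorescent compounds, cut at about 42% in these data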
# Target sequence (P07550 whole entry, looked up): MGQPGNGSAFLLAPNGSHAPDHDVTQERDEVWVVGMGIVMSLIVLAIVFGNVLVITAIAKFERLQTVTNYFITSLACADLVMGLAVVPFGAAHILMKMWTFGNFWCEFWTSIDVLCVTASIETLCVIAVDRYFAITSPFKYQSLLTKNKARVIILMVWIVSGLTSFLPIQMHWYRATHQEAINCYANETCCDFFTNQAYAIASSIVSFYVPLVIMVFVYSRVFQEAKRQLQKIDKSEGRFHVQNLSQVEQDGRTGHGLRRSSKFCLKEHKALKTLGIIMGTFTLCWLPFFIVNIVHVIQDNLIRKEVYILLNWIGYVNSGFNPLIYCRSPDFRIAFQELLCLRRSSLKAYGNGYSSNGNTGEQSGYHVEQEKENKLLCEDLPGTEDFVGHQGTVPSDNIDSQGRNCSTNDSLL
# Exocytosis inh: lytic granule exocytosis inhibition; TALL-104 LAMP-1 surface exposure, flow cytometry; cells stimulated with thapsigargin and PMA; inhibition, % at 10 µM; hit rate 0.66% among 360,000;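 active means inhibition above about 55%, limit read from the data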
# rCAG bind conf: r(CAG) RNA repeat binding, confirmation | AID 652065 | hit rate 70% among 4,300 | shares compounds with rCAG binder | TO-PRO-1 dye displacement fluorescence | inhibition, % at 3 µM;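 active means inhibition above a per-plate cutoff, the mean inhibition of sample wells plus 3 SD, cut at about 35% in these data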;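 further: loss of TO-PRO-1 fluorescence as compound displaces dye from 1x1 AA loop RNA; 0% = DMSO only wells and 100% = 100 µM mitoxantrone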
# dCAG dye counter: disrupts DNA CAG TO-PRO-1 complex, flagging rCAG hits | hit rate 94% among 4,300 | AID 652068 | d(CAG) DNA oligo TO-PRO-1 dye displacement, fluorescence | inhibition, % at 3 µM | shares compounds with rCAG binder;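 active means inhibition above its plate's cutoff, the mean test-well inhibition plus 3 SD, cut at about 4.8% in these data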;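 further: 0% = DNA dye mix with DMSO and 100% = 100 µM mitoxantrone; hits displace the dye from DNA and so lower well fluorescence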
# * = called active by the depositor; i = inactive; · = no result shown. The list is not random: actives were taken first. Their share in the collection is about 3.8%.
SMILES,T cell HTS,V-ATPase pH,rCAG binder,MPTP inh,B2AR ag,Exocytosis inh,rCAG bind conf,dCAG dye counter
Cc1nc(SC(C)C(=O)Nc2cccc(C(F)(F)F)c2)c2c(C)c(C(=O)O)sc2n1 (stereo not drawn),570,2,37*,4,1,4,60*,21*
O=C(NCC1COCCO1)C1CCN(S(=O)(=O)c2cccc3ccccc23)CC1 (stereo not drawn),·,·,5,·,·,·,·,·
COc1cc(/C=C2\SC(=S)N(CCC(=O)Nc3ccccc3)C2=O)cc(OC)c1OC,434,-1,9,-1,3,-5,·,·
CC(=O)CC[C@H]1CC[C@]2(CCCN(C(=O)c3ccccc3)C2)O1,·,·,-1,·,·,·,·,·
O=C(O)c1c(C(=O)N2N=C3/C(=C/c4ccccc4)CCCC3C2c2ccccc2)cccc1[N+](=O)[O-] (stereo not drawn),273,0,35*,1,-7,5,56*,17*
CCCCC[C@@H]1C=C(C(=O)O)[C@H](c2ccc(Cl)c(Cl)c2)N1S(=O)(=O)c1ccc(C)cc1,361,1,85*,2,1,3,87*,53*
CN(N)c1ccc2c(C(F)(F)F)cc(C(F)(F)F)nc2n1,145,-12,-3,0,-9,2,·,·
COc1cc(OC)cc(-c2c(C#Cc3ccsc3)c3cc(-c4ccc5[nH]ccc5c4)ccc3n2C)c1,i,1,37*,-1,-2,-1,33,22*
Cc1csc(NC(=O)c2cc(-c3ccco3)nc3ccccc23)n1,740,1,44*,1,0,0,46*,20*
Cc1ccc(S(=O)(=O)N2[C@@H](c3ccc(C(C)(C)C)cc3)C(C(=O)O)=CC[C@H]2c2ccc(Cl)c(Cl)c2)cc1,294,1,68*,0,6,2,49*,24*
CCN(CC)CCCNC(=O)CSc1nc2cccnc2n1C,·,·,1,·,·,·,·,·
COc1ccc(-c2nn(-c3ccccc3)cc2/C=N/NC(=O)c2cccc(S(=O)(=O)Nc3ccccc3Cl)c2)cc1,214,1,59*,5,-7,2,55*,29*
CCN=C1NC(c2ccc(F)cc2)C(C(=O)OC)=C(C)N1Cc1cccc(C(F)(F)F)c1 (stereo not drawn),·,·,7,·,·,·,·,·
CC(Oc1ccc(Br)cc1)C(=O)Nc1ccc(S(=O)(=O)Nc2nccs2)cc1 (stereo not drawn),204,1,52*,0,4,-1,34,9.4*
CCOC(=O)c1c(NC(C)=O)sc(/C(C)=N/Nc2ccc(C(=O)O)cc2)c1C,661,0,40*,0,11,-2,20,4
O=C(N/N=C/c1ccccn1)c1ccc(NC(=O)c2cccc([N+](=O)[O-])c2)cc1,174,-1,8,0,17,-5,·,·
COc1cc2cc3c(N)c(C(=O)Nc4sc(C)c(C)c4C#N)sc3nc2cc1OC,346,4,53*,2,-4,3,61*,31*
COc1ccccc1OCC(=O)N/N=C/C=C/c1ccc([N+](=O)[O-])o1,237,-2,36*,1,13,0,34,17*
COc1ccc(C=Nn2c(-c3ccc(F)cc3)n[nH]c2=S)cc1OCc1ccccc1,·,·,35*,·,·,·,39*,12*
C=CCN(C)CC#Cc1ccc(C)cc1,·,·,-1,·,·,·,·,·
CC(=O)Nc1ccc(NC(=O)c2csc([C@@H]3C[C@H](O)[C@@H](CO)O3)n2)cc1,·,·,3,0,·,-5,·,·
COC(=O)[C@]12C[C@H](CC(=O)N3CCSCC3)C(=O)N(Cc3ccc4c(c3)OCO4)C1=C[C@H](C(C)C)O[C@@H]2C1CC1,·,·,4,·,·,·,·,·
O=C(O)c1cc(N/N=C/c2ccc(-c3ccccc3)cc2)ccc1Cl,159,-1,63*,4,4,10,76*,40*
C/C(=N\NC(=O)C1CC1(c1ccccc1)c1ccccc1)c1cccc([N+](=O)[O-])c1 (stereo not drawn),264,3,0,2,6,-6,·,·
